Key:
panel of 121 kinases = test: kinase selectivity profiling; type: biochemical; details: panel of 121 kinases in vitro; Ruxolitinib at 0.1 μM
BMDMs [1] = test: LPS induced IL-10 mRNA; type: cell-based, mouse; details: 100 ng/ml LPS
Method in brief: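 BMDMs came from wild-type or IFNαβR knockout mice, cultured 7 d with mCSF and used 24 h after replating. They were pretreated 1 h with test compound (0.5 µM or 5 µM), then given 100 ng/ml E. coli O26:B6 LPS over a time course. IL-10 mRNA was measured by Q-PCR (18s-normalised) and secreted IL-10 by multiplex assay. SD from independent cultures of four mice.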

DBA/1J mice = details: IP LPS, 5mg/kg Tofacitinib, ref [50]; cited from earlier work
BMDMs [2] = test: LPS induced pro-inflammatory cytokine production in BMDMs; type: cell-based, mouse
Method in brief: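 BMDMs came from wild-type, IL-10 knockout or IFNαβR knockout mice and were pretreated 1 h with 0.5 µM test compound. Stimulation was 100 ng/ml LPS over a time course, or LPS ± 100 ng/ml IL-10 for 6 h in IL-10 knockout cells. Secreted TNF-α, IL-6, IL-12p40 and IL-12p70 were measured by Luminex multiplex, and the matching mRNAs (IL-12p35 for p70) by 18s-normalised Q-PCR. Four mice per genotype.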

phospho Tyr705 STAT3 = details: BMDMs, 100 ng/ml IL-10 30 min
phospho-Y701 STAT1 = details: BMDMs, 500 Units/ml IFNβ 30 min
BMDMs [3] = test: LPS induced signaling in BMDMs, immunoblotting; type: cell-based, mouse; details: 0.5 μM Ruxolitinib, 100 ng/ml LPS
Method in brief: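 Wild-type mouse BMDMs were pretreated 1 h with 0.5 µM test compound, then stimulated with 100 ng/ml LPS for varying times. Cells were lysed directly in SDS sample buffer and run on 10% polyacrylamide gels, then transferred to nitrocellulose. Blots were probed for total and phospho STAT3 (Y705, S727), phospho-STAT1 Y701, ERK1/2, p38, phospho-JNK, phospho-p105 and IκBα, with HRP secondaries and ECL detection.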

IRAK1 = IRAK1 (Homo sapiens, UniProt P51617); test: in vitro protein kinase assay, IRAK1; type: biochemical; details: 1 μM Ruxolitinib
MARK3 = MARK3 (Homo sapiens, UniProt P27448); test: in vitro protein kinase assay, MARK3; type: biochemical; details: 1 μM Ruxolitinib
TrkA = TrkA (Homo sapiens, UniProt P04629); test: in vitro protein kinase assay, TrkA; type: biochemical; details: read-out: inhibition of TrkA
BMDMs [4] = test: IFNβ induced IL-10 and IL-6 transcription in BMDMs; type: cell-based, mouse; details: 0.5 μM Ruxolitinib, 500 Units/ml IFNβ, wild type BMDMs
Method in brief: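 Wild-type mouse BMDMs were grown 7 d from bone marrow in DMEM with 10% heat-inactivated FBS and 5 ng/ml mCSF, then replated and used 24 h later. Cells were pretreated 1 h with 0.5 µM test compound, then given 500 U/ml IFN-β for varying times. IL-10 or IL-6 mRNA was measured by SYBR green Q-PCR, normalised to 18s against unstimulated wild-type controls. Four mice, independent cultures.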

[5] = 0.5 μM Ruxolitinib, wild type BMDMs
[6] = 0.5 μM Ruxolitinib, 100 ng/ml LPS
[7] = 0.5 μM Ruxolitinib, 100 ng/ml LPS 6 h

MARK3, sequence (P27448 whole entry, species assumed): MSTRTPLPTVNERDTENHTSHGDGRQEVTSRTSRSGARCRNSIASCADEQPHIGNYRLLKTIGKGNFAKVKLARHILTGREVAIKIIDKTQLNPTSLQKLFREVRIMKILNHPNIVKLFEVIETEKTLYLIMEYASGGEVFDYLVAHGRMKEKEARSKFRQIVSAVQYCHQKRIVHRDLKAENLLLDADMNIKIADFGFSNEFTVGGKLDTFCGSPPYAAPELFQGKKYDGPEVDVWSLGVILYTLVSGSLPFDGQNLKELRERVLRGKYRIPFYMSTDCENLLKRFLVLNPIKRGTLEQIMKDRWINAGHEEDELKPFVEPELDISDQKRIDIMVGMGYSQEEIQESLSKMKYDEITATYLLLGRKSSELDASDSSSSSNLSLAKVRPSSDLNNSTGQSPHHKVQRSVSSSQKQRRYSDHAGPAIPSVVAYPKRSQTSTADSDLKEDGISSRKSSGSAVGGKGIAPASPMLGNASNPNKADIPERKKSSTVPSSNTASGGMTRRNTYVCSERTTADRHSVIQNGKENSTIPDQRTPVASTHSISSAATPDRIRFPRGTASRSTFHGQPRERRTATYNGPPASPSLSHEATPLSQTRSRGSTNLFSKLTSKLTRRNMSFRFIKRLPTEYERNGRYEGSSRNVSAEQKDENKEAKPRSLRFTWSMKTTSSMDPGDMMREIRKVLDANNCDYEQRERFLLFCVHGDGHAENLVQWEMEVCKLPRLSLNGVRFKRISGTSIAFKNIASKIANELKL
IRAK1, sequence (P51617 whole entry, species assumed): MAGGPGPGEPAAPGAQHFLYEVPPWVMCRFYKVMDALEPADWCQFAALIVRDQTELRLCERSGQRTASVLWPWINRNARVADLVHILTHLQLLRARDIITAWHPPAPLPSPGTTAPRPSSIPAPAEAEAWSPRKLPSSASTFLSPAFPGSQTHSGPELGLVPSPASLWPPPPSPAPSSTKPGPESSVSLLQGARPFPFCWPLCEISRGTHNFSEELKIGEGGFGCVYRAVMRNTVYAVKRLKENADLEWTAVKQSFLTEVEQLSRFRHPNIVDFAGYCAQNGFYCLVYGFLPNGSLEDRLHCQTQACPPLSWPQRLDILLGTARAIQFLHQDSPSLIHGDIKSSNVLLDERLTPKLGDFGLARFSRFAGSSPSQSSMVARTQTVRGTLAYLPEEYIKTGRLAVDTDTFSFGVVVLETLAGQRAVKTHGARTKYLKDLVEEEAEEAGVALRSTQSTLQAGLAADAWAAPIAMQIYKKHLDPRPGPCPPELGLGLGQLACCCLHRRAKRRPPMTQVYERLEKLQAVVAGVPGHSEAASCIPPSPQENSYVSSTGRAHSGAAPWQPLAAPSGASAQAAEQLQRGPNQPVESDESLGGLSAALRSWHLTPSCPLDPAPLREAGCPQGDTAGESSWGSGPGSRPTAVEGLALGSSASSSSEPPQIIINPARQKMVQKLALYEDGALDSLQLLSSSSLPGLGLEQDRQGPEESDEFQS
TrkA, sequence (P04629 33-796, species assumed): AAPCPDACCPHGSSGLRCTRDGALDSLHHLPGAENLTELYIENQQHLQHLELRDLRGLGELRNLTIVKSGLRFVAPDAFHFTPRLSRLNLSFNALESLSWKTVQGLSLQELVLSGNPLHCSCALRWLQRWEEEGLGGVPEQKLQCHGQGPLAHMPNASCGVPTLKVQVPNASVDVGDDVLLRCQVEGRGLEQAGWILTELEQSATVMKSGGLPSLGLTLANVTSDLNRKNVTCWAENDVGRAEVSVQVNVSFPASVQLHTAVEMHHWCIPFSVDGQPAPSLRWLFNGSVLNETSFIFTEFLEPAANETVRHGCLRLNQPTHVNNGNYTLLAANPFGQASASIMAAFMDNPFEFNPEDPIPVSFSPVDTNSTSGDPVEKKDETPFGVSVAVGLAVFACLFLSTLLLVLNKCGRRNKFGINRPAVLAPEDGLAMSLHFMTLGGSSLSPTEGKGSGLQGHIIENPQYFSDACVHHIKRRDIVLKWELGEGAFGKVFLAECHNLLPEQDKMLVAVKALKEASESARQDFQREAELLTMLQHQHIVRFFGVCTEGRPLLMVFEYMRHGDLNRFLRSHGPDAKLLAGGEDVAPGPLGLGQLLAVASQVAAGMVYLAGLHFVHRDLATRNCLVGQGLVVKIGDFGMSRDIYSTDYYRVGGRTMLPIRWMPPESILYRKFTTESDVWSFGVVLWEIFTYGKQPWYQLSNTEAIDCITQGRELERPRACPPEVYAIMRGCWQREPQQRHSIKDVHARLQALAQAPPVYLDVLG

Compound: N#C/C(=C/c1ccc(O)c(O)c1)C(=O)NCc1ccccc1 [AG-490]
- selectivity in kinase panel (panel of 121 kinases): could also block several Ser/Thr kinases

Compound: C[C@@H]1CCN(C(=O)CC#N)C[C@@H]1N(C)c1ncnc2[nH]ccc12 [Tofacitinib]
- IL-10 mRNA at later time points (BMDMs [1]; 5 μM Tofacitinib): inhibited
- IL-10 secretion at 8 and 16h after LPS stimulation (BMDMs [1]; 5 μM Tofacitinib): decreased
- initial phase of IL-10 transcription (BMDMs [1]; 5 μM Tofacitinib): did not affect
- plasma IL-10 levels (DBA/1J mice): increased
- plasma levels of TNF, IL-6 and IL-12 (DBA/1J mice): reduced
- IL-6 secretion following 24h of LPS stimulation (BMDMs [2]; Tofacitinib): increased
- TNF and IL-12 production in response to a prolonged stimulation with LPS (BMDMs [2]; Tofacitinib at a concentration able to inhibit STAT3 phosphorylation): increased
- IL-10 stimulated STAT3 phosphorylation (phospho Tyr705 STAT3): able to block
- IFNβ stimulated STAT1 phosphorylation (phospho-Y701 STAT1): able to block

Compound: N#CC[C@H](C1CCCC1)n1cc(-c2ncnc3[nH]ccc23)cn1 [Ruxolitinib]
- IL-10 levels secreted from IFNαβR knockout macrophages (BMDMs [1]; 0.5 μM Ruxolitinib): did not affect
- IL-10 secreted into the media at later time points (8 to 24 h) (BMDMs [1]; [5]): decrease
- IL-10 secretion at 4 h (BMDMs [1]; [5]): unaffected
- initial transcription of IL-10 (BMDMs [1]; [5]): did not affect
- transcription of IL-10 at later time points (BMDMs [1]; [5]): reduce
- LPS induced STAT1 Y701 phosphorylation (BMDMs [3]): blocked
- TLR4 induced activation of the ERK1/2, p38 or JNK MAPK cascades (BMDMs [3]): did not affect
- activation of the NFκB pathway (IκBα degradation, p105 and IκBα phosphorylation) (BMDMs [3]): no major affects
- phosphorylation of STAT3 on S727 (BMDMs [3]): not blocked
- phosphorylation of STAT3 on Y705 in response to LPS (BMDMs [3]): completely blocked
- activity against IRAK1 (IRAK1): weak activity
- IL-6 production from IFNαβR knockout macrophages (BMDMs [2]; [6]): increased
- IL-6 production from wild type cells (BMDMs [2]; [6]): increased
- TNFα production in IL-10 knockout cells (BMDMs [2]; [6]): little effect
- peak amount of LPS-induced IL-12 mRNA in IL-10 knockout cells (BMDMs [2]; [6]): decreased
- secreted levels of IL-6 in wild type and IL-10 knockout cells (BMDMs [2]; [6]): intermediate between the wild type and IL-10 knockout cells
- production of IL-6 by LPS in IL-10 knockout BMDMs (BMDMs [2]; [7]): moderately decreased
- production of TNFα by LPS in IL-10 knockout BMDMs (decrease) (BMDMs [2]; [7]): to a lesser extent
- TNFα mRNA and secreted protein levels in wild type cells (BMDMs [2]; 0.5 μM Ruxolitinib, 100 ng/ml LPS, to similar values as IL-10 knockout BMDMs): increased
- inhibitory effects of IL-10 on TNFα and IL-6 production (BMDMs [2]; IL-10 knockout BMDMs, 0.5 μM Ruxolitinib, LPS and 100 ng/ml IL-10 6 h): blocked
- activity against MARK3 (MARK3): weak activity
- inhibition at 0.1 µM (TrkA): > 50%
- IFNβ induced IL-10 transcription (BMDMs [4]): greatly reduced
- IFNβ stimulated IL-6 transcription (BMDMs [4]): inhibited

Source: paper PMC3443740 (Journal of immunology (Baltimore, Md. : 1950), 2012)
